From ChEMBL document CHEMBL1921792, “Synthesis and anticonvulsant activity of trans- and cis-2-(2,6-dimethylphenoxy)-N-(2- or 4-hydroxycyclohexyl)acetamides and their amine analogs” (Bioorg Med Chem, 2011)
The source made the active and inactive calls. No cut-off for these calls is given here.

How the values were obtained:
N1E-115 = assay: Blockade of voltage-gated sodium channel in mouse N1E-115 cells assessed as stimulation at 100 umol at -90 mV holding potential by whole-cell patch clamp electrophysiological assay relative to control; format: cell-based
Method in brief: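 Whole-cell patch clamp with borosilicate glass electrodes on single cultured N1E-115 neuroblastoma cells. Compound at 100 µmol, holding potential -90 mV. Voltage-dependent sodium current expressed as % of control stimulation (no compound). Results from 5–8 cells averaged with SEM; significance by Student's t-test.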

Mus musculus [1] = assay: Anticonvulsant activity in mouse assessed as protection against maximal electric shock-induced seizures at 100 mg/kg, ip after 4 hrs; format: functional, organism-based; parameters: dose 100 mg/kg
Method in brief: (§1)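 Phase I maximal electroshock screen in mice. Compound given ip as a suspension in 0.5% methylcellulose at 30, 100 or 300 mg/kg, tested at 30 min and 4 h. Small groups (1–8); result is number protected/number tested.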

Mus musculus [2] = assay: Anticonvulsant activity in mouse assessed as protection against maximal electric shock-induced seizures at 100 mg/kg, ip after 0.5 hrs; format: functional, organism-based; parameters: dose 100 mg/kg; method in brief: as §1
Mus musculus [3] = assay: Anticonvulsant activity in mouse assessed as protection against maximal electric shock-induced seizures at 30 mg/kg, ip after 0.5 hrs; format: functional, organism-based; parameters: dose 30 mg/kg; method in brief: as §1
Mus musculus [4] = assay: Anticonvulsant activity in mouse assessed as protection against maximal electric shock-induced seizures at 30 mg/kg, ip after 4 hrs; format: functional, organism-based; parameters: dose 30 mg/kg; method in brief: as §1
Mus musculus [5] = assay: Anticonvulsant activity in mouse assessed as protection against maximal electric shock-induced seizures at 300 mg/kg, ip after 0.5 hrs; format: functional, organism-based; parameters: dose 300 mg/kg; method in brief: as §1
Mus musculus [6] = assay: Anticonvulsant activity in mouse assessed as protection against maximal electric shock-induced seizures at 300 mg/kg, ip after 4 hrs; format: functional, organism-based; parameters: dose 300 mg/kg; method in brief: as §1
Mus musculus [7] = assay: Anticonvulsant activity against subcutaneous pentylenetetrazole-induced seizures in mouse at 30 mg/kg, ip after 0.5 hrs; format: functional, organism-based; parameters: dose 30 mg/kg
Method in brief: (§2)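 Phase I screen in mice. Compound given ip as a suspension in 0.5% methylcellulose, read at 30 min and 4 h. Pentylenetetrazole 85 mg/kg in 0.9% NaCl was injected sc into the posterior midline and animals watched ≥30 min. Protection meant no clonic spasm lasting ≥5 s. Groups of 1–8 animals; result is protected/tested.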

Mus musculus [8] = assay: Anticonvulsant activity against subcutaneous pentylenetetrazole-induced seizures in mouse at 30 mg/kg, ip after 4 hrs; format: functional, organism-based; parameters: dose 30 mg/kg; method in brief: as §2
Mus musculus [9] = assay: Anticonvulsant activity against subcutaneous pentylenetetrazole-induced seizures in mouse at 100 mg/kg, ip after 0.5 hrs; format: functional, organism-based; parameters: dose 100 mg/kg; method in brief: as §2
Mus musculus [10] = assay: Anticonvulsant activity against subcutaneous pentylenetetrazole-induced seizures in mouse at 100 mg/kg, ip after 4 hrs; format: functional, organism-based; parameters: dose 100 mg/kg; method in brief: as §2
Mus musculus [11] = assay: Anticonvulsant activity against subcutaneous pentylenetetrazole-induced seizures in mouse at 300 mg/kg, ip after 0.5 hrs; format: functional, organism-based; parameters: dose 300 mg/kg; method in brief: as §2
Mus musculus [12] = assay: Anticonvulsant activity against subcutaneous pentylenetetrazole-induced seizures in mouse at 300 mg/kg, ip after 4 hrs; format: functional, organism-based; parameters: dose 300 mg/kg; method in brief: as §2
Mus musculus [13] = assay: Neurotoxicity in mouse assessed as inability to maintain equilibrium on rotarod at 30 mg/kg, ip after 0.5 hrs by rotarod test; format: toxicity, organism-based; parameters: dose 30 mg/kg, route intraperitoneal; conditions: in vivo
Method in brief: (§3)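 Drug given ip to mice as a suspension in 0.5% methylcellulose. At the stated time after dosing, each mouse was placed on a 1 inch knurled rod turning at 6 rpm. Neurotoxicity = inability to stay balanced at least 1 min in each of three trials. Scored as animals toxic/animals tested in small groups.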

Mus musculus [14] = assay: Neurotoxicity in mouse assessed as inability to maintain equilibrium on rotarod at 300 mg/kg, ip after 0.5 hrs by rotarod test; format: toxicity, organism-based; parameters: dose 300 mg/kg, route intraperitoneal; conditions: in vivo; method in brief: as §3
Mus musculus [15] = assay: Neurotoxicity in mouse assessed as inability to maintain equilibrium on rotarod at 30 mg/kg, ip after 4 hrs by rotarod test; format: toxicity, organism-based; parameters: dose 30 mg/kg, route intraperitoneal; conditions: in vivo; method in brief: as §3
Mus musculus [16] = assay: Neurotoxicity in mouse assessed as inability to maintain equilibrium on rotarod at 100 mg/kg, ip after 4 hrs by rotarod test; format: toxicity, organism-based; parameters: dose 100 mg/kg, route intraperitoneal; conditions: in vivo; method in brief: as §3
Mus musculus [17] = assay: Neurotoxicity in mouse assessed as inability to maintain equilibrium on rotarod at 300 mg/kg, ip after 4 hrs by rotarod test; format: toxicity, organism-based; parameters: dose 300 mg/kg, route intraperitoneal; conditions: in vivo; method in brief: as §3
Rattus norvegicus [18] = assay: Anticonvulsant activity in rat assessed as protection against maximal electric shock-induced seizures at 30 mg/kg, po after 0.5 hrs; format: functional, organism-based; parameters: dose 30 mg/kg
Method in brief: (§4)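 MES test in rats dosed orally at 30 mg/kg as a suspension in 0.5% methylcellulose, read at 0.25–4 h. Four rats per time point; result is protected/tested.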

Rattus norvegicus [19] = assay: Neurotoxicity in rat assessed as neurological deficit at 30 mg/kg, po after 0.25 hrs […]; format: toxicity, organism-based; parameters: dose 30 mg/kg, route oral; conditions: in vivo
Method in brief: (§5)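 Rats given the compound, suspended in 0.5% methylcellulose, by the stated route and dose. Neurological deficit was recorded at the listed times as ataxia and loss of placing response and muscle tone. Reported as number of rats showing toxicity/number tested.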

Rattus norvegicus [20] = assay: Neurotoxicity in rat assessed as neurological deficit at 30 mg/kg, po after 0.5 hrs […]; format: toxicity, organism-based; parameters: dose 30 mg/kg, route oral; conditions: in vivo; method in brief: as §5
Rattus norvegicus [21] = assay: Neurotoxicity in rat assessed as neurological deficit at 30 mg/kg, po after 1 hr […]; format: toxicity, organism-based; parameters: dose 30 mg/kg, route oral; conditions: in vivo; method in brief: as §5
Rattus norvegicus [22] = assay: Neurotoxicity in rat assessed as neurological deficit at 30 mg/kg, po after 2 hrs […]; format: toxicity, organism-based; parameters: dose 30 mg/kg, route oral; conditions: in vivo; method in brief: as §5
Rattus norvegicus [23] = assay: Neurotoxicity in rat assessed as neurological deficit at 30 mg/kg, po after 4 hrs by rotarod test; format: toxicity, organism-based; parameters: dose 30 mg/kg, route oral; conditions: in vivo; method in brief: as §5
Rattus norvegicus [24] = assay: Anticonvulsant activity in rat assessed as protection against maximal electric shock-induced seizures at 30 mg/kg, po after 0.25 hrs; format: functional, organism-based; parameters: dose 30 mg/kg; method in brief: as §4

For Nc1nnc(-c2cccc(Cl)c2Cl)c(N)n1, the Activity (N1E-115) was 67%.
For Cc1cccc(C)c1OCC(=O)NC1CCC(O)CC1.Cl (racemic), the Activity (Mus musculus [1]) was “inactive”, the Activity (Mus musculus [2]) was “Active” and the Activity (Mus musculus [3]) was “inactive”. The Activity (Mus musculus [4]) was “inactive”, the Activity (Mus musculus [5]) was “Active” and the Activity (Mus musculus [6]) was “inactive”. The Activity (Mus musculus [7]) was “inactive”, the Activity (Mus musculus [8]) was “inactive” and the Activity (Mus musculus [9]) was “inactive”. For the same compound, the Activity (Mus musculus [10]) was “inactive”, the Activity (Mus musculus [11]) was “Active” and the Activity (Mus musculus [12]) was “inactive”. For the same compound, the Activity (Mus musculus [13]) was “Non-toxic”, the Activity (Mus musculus [14]) was “Toxic” and the Activity (Mus musculus [15]) was “Non-toxic”. The Activity (Mus musculus [16]) was “Non-toxic”, the Activity (Mus musculus [17]) was “Non-toxic” and the Activity (Rattus norvegicus [18]) was “Active”. The Activity (Rattus norvegicus [19]) was “Non-toxic”, the Activity (Rattus norvegicus [20]) was “Non-toxic” and the Activity (Rattus norvegicus [21]) was “Non-toxic”. The Activity (Rattus norvegicus [22]) was “Non-toxic”, the Activity (Rattus norvegicus [23]) was “Non-toxic” and the Activity (Rattus norvegicus [24]) was “Active”.
